# Measured values taken from ChEMBL document CHEMBL1833854, “2,5-Disubstituted-1,3,4-oxadiazoles/thiadiazole as surface recognition moiety: design and synthesis of novel hydroxamic acid based histone deacetylase inhibitors” (Bioorg Med Chem Lett, 2011).
# Experiments:
# HCT-116 = test: Antiproliferative activity against human HCT116 cells by MTT assay; format: functional, cell-based
# Histone deacetylase 1 = Histone deacetylase 1 (Homo sapiens, UniProt Q13547); test: Inhibition of HDAC1 by fluorescent activity assay
# [1] = Antitumor activity against mouse EAC cells transplanted in Swiss albino mouse assessed as tumor cell inhibition in ascetic fluid at 0.2 mmol/kg, ip administered qd for 7 days measured on 8th day; format: functional; details: Ehrlich, 168 h, read-out: GI
# In short: (§1)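 Ehrlich ascites carcinoma cells (9 days old) were taken from a donor mouse into sterile isotonic saline and adjusted to 10 × 10⁶ cells/mL. Mice received 0.1 mL per 10 g ip on day 0. Compound in PBS pH 7.2 (0.1 mL/10 g) was given ip on days 1–7 at 24-h intervals; controls received vehicle only. On day 8, after 6 h fasting, peritoneal cells were counted and ascitic fluid weight was taken from body weight before and after fluid removal.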
# [2] = Antitumor activity against mouse EAC cells transplanted in Swiss albino mouse assessed as tumor weight inhibition in ascetic fluid at 0.2 mmol/kg, ip administered qd for 7 days measured on 8th day; format: functional; details: Ehrlich, 168 h, read-out: GI; in short: as §1
# [3] = Antitumor activity against mouse EAC cells transplanted in Swiss albino mouse assessed as tumor cell inhibition in ascetic fluid at 1 mg/kg, ip administered qd for 7 days measured on 8th day; format: functional; details: Ehrlich, 168 h, route intraperitoneal, read-out: GI
# In short: (§2)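 Swiss albino mice were inoculated ip on day 0 with 9-day-old Ehrlich ascites carcinoma cells from a donor mouse (10 × 10⁶ cells/mL in isotonic saline, 0.1 mL per 10 g). Mitomycin-C served as the standard at 1 mg/kg; controls received vehicle only. Mice were sacrificed on day 8 after 6 h without food and water. Peritoneal fluid cells were counted, and ascitic fluid weight came from body weight before and after draining the cavity.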
# [4] = Antitumor activity against mouse EAC cells transplanted in Swiss albino mouse assessed as tumor weight inhibition in ascetic fluid at 1 mg/kg, ip administered qd for 7 days measured on 8th day; format: functional; details: Ehrlich, 168 h, route intraperitoneal, read-out: GI; in short: as §2
# Histone deacetylase 1, sequence (Q13547 whole entry): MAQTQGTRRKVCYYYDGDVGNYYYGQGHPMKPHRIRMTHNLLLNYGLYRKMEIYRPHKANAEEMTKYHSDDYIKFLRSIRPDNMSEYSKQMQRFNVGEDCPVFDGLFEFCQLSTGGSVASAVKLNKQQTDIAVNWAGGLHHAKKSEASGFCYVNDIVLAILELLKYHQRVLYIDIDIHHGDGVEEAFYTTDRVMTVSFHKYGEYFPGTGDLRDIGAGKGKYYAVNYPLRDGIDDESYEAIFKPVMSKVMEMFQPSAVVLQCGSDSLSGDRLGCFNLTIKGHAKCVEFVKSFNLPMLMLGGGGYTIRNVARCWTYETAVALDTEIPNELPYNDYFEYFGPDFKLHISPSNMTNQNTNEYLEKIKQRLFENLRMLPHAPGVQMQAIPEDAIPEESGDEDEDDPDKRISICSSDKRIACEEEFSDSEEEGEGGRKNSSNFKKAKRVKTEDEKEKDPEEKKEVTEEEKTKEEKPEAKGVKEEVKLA
Structure (SMILES),IC50 (HCT-116),IC50 (Histone deacetylase 1),inhibition in vivo at 200 µmol/kg [1],inhibition in vivo at 200 µmol/kg [2],inhibition in vivo at 1 mg/kg [3],inhibition in vivo at 1 mg/kg [4]
O=C(NO)c1cnc(Nc2nnc(-c3ccc(F)cc3)o2)nc1,60 nM,9 nM,16.4%,24.1%,–,–
CN(C)c1ccc(-c2nnc(Nc3ncc(C(=O)NO)cn3)o2)cc1,200 nM,9 nM,56.8%,55.5%,–,–
O=C(NO)c1cnc(Nc2nnc(-c3ccccc3)s2)nc1,80 nM,8 nM,29.5%,14.2%,–,–
O=C(NO)c1cnc(Nc2nnc(-c3ccc(Cl)cc3)s2)nc1,160 nM,10 nM,32%,48.3%,–,–
CN(C)c1ccc(-c2nnc(Nc3ncc(C(=O)NO)cn3)s2)cc1,200 nM,11 nM,51.1%,61.1%,–,–
CO[C@@]12[C@H](COC(N)=O)C3=C(C(=O)C(C)=C(N)C3=O)N1C[C@@H]1N[C@@H]12 [MITOMYCIN],–,–,–,–,100%,100%
